Reference: ChEMBL document CHEMBL1127647, “Synthesis and antiviral activities of 8-alkynyl-, 8-alkenyl-, and 8-alkyl-2'-deoxyadenosine analogues” (1994)
Converted amounts (≈) assume the structure as drawn.

Legend:
Assay type in all cases: functional
HEL [1] = assay: Minimum inhibitory concentration to reduce cytopathicity by 50% in proliferation of human embryonic lung cells (HEL)
In short: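 Host cell toxicity is read as the compound concentration that reduces HEL cell proliferation by 50%.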

[2] = system: Respiratory syncytial virus; assay: Minimum inhibitory concentration required for antiviral activity to reduce Respiratory syncytial virus (RSV) (Long) induced cytopathicity in human carcinoma cells (HeLa)
In short: (§1)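 Endpoint is the compound concentration that reduces virus-induced cytopathicity in the host cell monolayer by 50%.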

MDCK [3] = assay: Minimum inhibitory concentration required for antiviral activity to reduce Influenza A virus (Ishikawa) induced cytopathicity in Madin-Darby canine kidney cells (MDCK); conditions: Canis lupus familiaris; in short: as §1
HEL [4] = assay: Minimum inhibitory concentration required for antiviral activity to reduce TK Varicella Zoster virus (VZV) (07/1) induced cytopathicity in human embryonic lung cells (HEL)
MDCK [5] = assay: Minimum inhibitory concentration required for antiviral activity to reduce influenza B virus (Singapore) induced cytopathicity in Madin-Darby canine kidney cells (MDCK); conditions: Canis lupus familiaris; in short: as §1
MDCK [6] = assay: Minimum inhibitory concentration to reduce cytopathicity by 50% in morphology of Madin-Darby canine kidney cells (MDCK); conditions: Canis lupus familiaris
Vaccinia virus = assay: Minimum inhibitory concentration required for antiviral activity to reduce Vaccinia virus (VV) induced cytopathicity in human embryonic skin-muscle cells (ESM); conditions: Orthopoxvirus vaccinia; in short: as §1
HEL [7] = assay: Minimum inhibitory concentration required for antiviral activity to reduce Varicella Zoster virus (VZV) (Oka) induced cytopathicity in human embryonic lung cells (HEL)
ESM = assay: Minimum inhibitory concentration to reduce cytopathicity by 50% in morphology of human embryonic skin-muscle cells (ESM)
HeLa = assay: Minimum inhibitory concentration to reduce cytopathicity by 50% in morphology of human carcinoma cells (HeLa)
In short: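 Cytotoxicity endpoint is the minimum compound concentration that causes a microscopically detectable alteration of normal host cell morphology.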

HEL [8] = assay: Minimum inhibitory concentration required for antiviral activity to reduce Cytomegalovirus (CMV) (Davis) induced cytopathicity in human embryonic lung cells (HEL); in short: as §1
Human alphaherpesvirus 1 = assay: Minimum inhibitory concentration required for antiviral activity to reduce TK-HSV-1 (B2006) induced cytopathicity in human embryonic skin-muscle cells (ESM); in short: as §1
HEL [9] = assay: Minimum inhibitory concentration required for antiviral activity to reduce Cytomegalovirus (CMV) (AD-169) induced cytopathicity in human embryonic lung cells (HEL); in short: as §1
[10] = system: Vesicular stomatitis virus; assay: Minimum inhibitory concentration required for antiviral activity to reduce Vesicular stomatitis virus (VSV) induced cytopathicity in human embryonic skin-muscle cells (ESM); in short: as §1

| Compound | MIC (HEL [1]) | MIC [2] | MIC (MDCK [3]) | MIC (HEL [4]) | MIC (MDCK [5]) | MIC (MDCK [6]) | MIC (Vaccinia virus) | MIC (HEL [7]) | MIC (ESM) | MIC (HeLa) | MIC (HEL [8]) | MIC (Human alphaherpesvirus 1) | MIC (HEL [9]) | MIC [10] |
| --- | --- | --- | --- | --- | --- | --- | --- | --- | --- | --- | --- | --- | --- | --- |
| CCCCCc1nc2c(N)ncnc2n1[C@H]1C[C@H](O)[C@@H](CO)O1 | 30 µg/mL (≈ 93.3 µM) | > 100 µg/mL | > 100 µg/mL | 20 µg/mL (≈ 62.2 µM) | > 100 µg/mL | 100 µg/mL (≈ 311 µM) | 150 µg/mL (≈ 467 µM) | 20 µg/mL (≈ 62.2 µM) | > 200 µg/mL | 100 µg/mL (≈ 311 µM) | 10 µg/mL (≈ 31.1 µM) | > 100 µg/mL | 10 µg/mL (≈ 31.1 µM) | 70 µg/mL (≈ 218 µM) |
| CCC/C=C\c1nc2c(N)ncnc2n1[C@H]1C[C@H](O)[C@@H](CO)O1 | 40 µg/mL (≈ 125 µM) | 100 µg/mL (≈ 313 µM) | > 200 µg/mL | > 50 µg/mL | > 200 µg/mL | > 200 µg/mL | > 100 µg/mL | > 50 µg/mL | ≥ 200 µg/mL | > 200 µg/mL | > 50 µg/mL | > 100 µg/mL | > 50 µg/mL | > 100 µg/mL |
| C#Cc1nc2c(N)ncnc2n1[C@H]1C[C@H](O)[C@@H](CO)O1 | 2 µg/mL (≈ 7.27 µM) | > 4 µg/mL | > 20 µg/mL | 4 µg/mL (≈ 14.5 µM) | > 20 µg/mL | 20 µg/mL (≈ 72.7 µM) | > 4 µg/mL | 7 µg/mL (≈ 25.4 µM) | 10 µg/mL (≈ 36.3 µM) | 4 µg/mL (≈ 14.5 µM) | 4 µg/mL (≈ 14.5 µM) | > 4 µg/mL | 2 µg/mL (≈ 7.27 µM) | > 4 µg/mL |
| CCCCC/C=C\c1nc2c(N)ncnc2n1[C@H]1C[C@H](O)[C@@H](CO)O1 | 20 µg/mL (≈ 57.6 µM) | 14 µg/mL (≈ 40.3 µM) | 12 µg/mL (≈ 34.5 µM) | 10 µg/mL (≈ 28.8 µM) | > 100 µg/mL | 100 µg/mL (≈ 288 µM) | 20 µg/mL (≈ 57.6 µM) | 15 µg/mL (≈ 43.2 µM) | > 100 µg/mL | 100 µg/mL (≈ 288 µM) | 20 µg/mL (≈ 57.6 µM) | > 40 µg/mL | 30 µg/mL (≈ 86.4 µM) | > 40 µg/mL |
| Nc1ncnc2c1ncn2[C@H]1C[C@H](O)[C@@H](CO)O1 [DEOXYADENOSINE] |  | 20 µg/mL (≈ 79.6 µM) | > 200 µg/mL | > 100 µg/mL | > 200 µg/mL | > 200 µg/mL | > 400 µg/mL | > 100 µg/mL | > 400 µg/mL | 200 µg/mL (≈ 796 µM) | > 100 µg/mL | > 400 µg/mL | > 100 µg/mL | > 400 µg/mL |
| CCCC#Cc1nc2c(N)ncnc2n1[C@H]1C[C@H](O)[C@@H](CO)O1 | 10 µg/mL (≈ 31.5 µM) | > 100 µg/mL | 30 µg/mL (≈ 94.5 µM) | 20 µg/mL (≈ 63 µM) | > 100 µg/mL | 100 µg/mL (≈ 315 µM) | 150 µg/mL (≈ 473 µM) | 40 µg/mL (≈ 126 µM) | 400 µg/mL (≈ 1260 µM) | 100 µg/mL (≈ 315 µM) | 10 µg/mL (≈ 31.5 µM) | 100 µg/mL (≈ 315 µM) | 10 µg/mL (≈ 31.5 µM) | 70 µg/mL (≈ 221 µM) |
| NC(=O)c1ncn([C@@H]2O[C@H](CO)[C@@H](O)[C@H]2O)n1 [RIBAVIRIN] |  |  |  |  |  |  | 70 µg/mL (≈ 287 µM) |  | > 400 µg/mL |  |  | > 300 µg/mL |  | > 400 µg/mL |
| CCc1nc2c(N)ncnc2n1[C@H]1C[C@H](O)[C@@H](CO)O1 | > 200 µg/mL | > 200 µg/mL | > 200 µg/mL | 55 µg/mL (≈ 197 µM) | > 200 µg/mL | > 200 µg/mL | > 400 µg/mL | > 100 µg/mL | > 400 µg/mL | > 200 µg/mL | 70 µg/mL (≈ 251 µM) | 300 µg/mL (≈ 1070 µM) | 70 µg/mL (≈ 251 µM) | > 400 µg/mL |
